Rows were chosen to be rich in hits. Some 3.2% of all compounds tested hit in one or more screens of this group.
SMARCA2 activ: SMARCA2 (BRM) function activators, primary screen, cell-based, luminescence, high throughput. MG213 cells, MMTV-luciferase reporter, dexamethasone, overnight. AID 652017, 2013. 370,000 compounds, 1% hits. activation, % at 9.1 µM; in the data active = activation above about 7.8%
NR2E3 ag-1: inhibitors of NR2E3-RetCOR corepressor binding, primary screen, NR2E3 agonist project, biochemical, TR-FRET, GST-NR2E3, biotin-RetCOR; 320,000 compounds, 0.12% hits; inhibition of corepressor binding, % at 4.78 µM; 1536-well;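 active = percent inhibition above the cutoff of mean plus 3 SD of all tested compounds, set per screening campaign, cut at about 20% in these data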
Target sequence (Q9Y5X4 whole entry, looked up): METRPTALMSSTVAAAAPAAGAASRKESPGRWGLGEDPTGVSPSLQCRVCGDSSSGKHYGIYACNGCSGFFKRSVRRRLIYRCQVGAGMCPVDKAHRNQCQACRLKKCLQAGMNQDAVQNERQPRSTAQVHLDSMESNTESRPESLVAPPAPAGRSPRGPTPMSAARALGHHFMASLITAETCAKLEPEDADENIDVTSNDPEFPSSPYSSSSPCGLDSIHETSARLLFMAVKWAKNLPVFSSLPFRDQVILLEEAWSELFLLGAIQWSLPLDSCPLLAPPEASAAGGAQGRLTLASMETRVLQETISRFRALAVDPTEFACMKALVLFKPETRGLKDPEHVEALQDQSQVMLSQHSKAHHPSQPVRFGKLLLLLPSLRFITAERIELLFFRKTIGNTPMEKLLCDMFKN
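Assay system: NR2E3–RetCOR corepressor complex. Quantity: 1.35 nM GST-NR2E3. Buffer or medium: pH 7.5 Tris-based buffer. Reagent: biotinylated RetCOR corepressor at 7 nM final. Schedule: 5 h at 4 °C. Detection: TR-FRET, emission read at 617 and 671 nm. Replicates: one well per compound, singlicate testing.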
GASC-1 inh: inhibitors of GASC-1 histone demethylase, primary screen, biochemical, fluorescence, DELFIA europium. Lysine-specific demethylase 4C (Homo sapiens), Q9H3R0. GST-JMJD2C(1-420) H3K9me3 demethylation. inhibition, % at 2.35 µM. 330,000 compounds, 0.069% hits. AID 2099, 2009;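 active = more than half of a compound's replicate wells show inhibition beyond 50%, single wells judged on their own value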;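 note: signal counts dimethyl H3K9 product captured on neutravidin plate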
DAX1 inh-1: DAX1 (NR0B1) inhibitors, primary screen, cell-based, HEK293, Gal4-DAX1, luciferase luminescence. 340,000 compounds, 0.99% hits. HEK293 Gal4-DAX1 luciferase reporter. Nuclear receptor subfamily 0 group B member 1 (Homo sapiens), P51843. inhibition, % at 6.75 µM. AID 504766, 2011;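 active = inhibition above the mean over all tested compounds plus 3 SD, cut at about 4.2% in these data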;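 note: inhibition shows as a rise in luminescence from relieved DAX1 repression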
Target sequence (P51843 207-470 limits assumed): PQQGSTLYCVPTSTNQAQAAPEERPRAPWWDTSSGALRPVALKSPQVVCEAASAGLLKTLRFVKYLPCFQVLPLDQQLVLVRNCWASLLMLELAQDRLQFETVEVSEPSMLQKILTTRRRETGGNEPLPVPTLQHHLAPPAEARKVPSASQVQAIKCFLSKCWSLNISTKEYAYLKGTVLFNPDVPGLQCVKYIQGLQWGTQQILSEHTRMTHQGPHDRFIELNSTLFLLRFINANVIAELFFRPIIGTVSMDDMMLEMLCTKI
NR2E3 ag-2: NR2E3 agonists in two-hybrid cells, primary screen, cell-based, luminescence, CHO-S, Gal4-NCOR/VP16-NR2E3. inhibition of corepressor binding, % at 3.98 µM. Photoreceptor-specific nuclear receptor (Homo sapiens), Q9Y5X4. 360,000 compounds, 0.35% hits. AID 602229, 2012. luciferase;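 active = inhibition above the mean of all tested compounds plus 3 SD, cut at about 70% in these data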;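 note: higher means lower luciferase signal from less NR2E3 corepressor binding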
DAX1 inh-2: DAX1 (NR0B1) inhibitors on StAR promoter, primary screen, cell-based, luminescence, SF-1 (NR5A1), full-length DAX-1. HEK293T StAR-luciferase reporter, SF-1/DAX-1 repression relief. 370,000 compounds, 1.1% hits. inhibition, % at 6.8 µM. AID 652010, 2013;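 active = inhibition above the mean over all tested compounds plus 3 SD, cut at about 3.6% in these data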;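 note: higher inhibition means more luminescence from relief of DAX-1 repression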
NR2E3 ag conf: NR2E3 agonist confirmation in cells, cell-based, luminescence, CHO-S two-hybrid; CHO-S mammalian two-hybrid NR2E3-NCOR, luciferase luminescence; 2,300 compounds, 51% hits; AID 624378, 2012; inhibition, % at 3.98 µM; shares compounds with NR2E3 ag-2;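 active = average inhibition above a cutoff equal to the mean inhibition of all tested compounds plus one SD, cut at about 70% in these data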
GAL4-VP16 luc: GAL4-VP16 reporter modulators, confirmation, counter-screen for NR2E3 agonist project, cell-based, luminescence, CHO-S, high throughput; AID 624379, 2012; shares compounds with NR2E3 ag-2; 2,300 compounds, 29% hits; CHO-S GAL4-VP16 luciferase reporter; inhibition, % at 3.98 µM;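 active = mean inhibition above a cutoff equal to the average over all tested compounds plus one standard deviation, cut at about 70% in these data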;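 note: luciferase from a UAS reporter driven by GAL4-VP16 transactivation; higher means less reporter light so more repression of VP16 activity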
Large screens that a line does not name were inactive (follow-up assays come after a bar, where shown).

COC(=O)CC(=O)c1ccc2c(c1)OCO2	none
C#CCCC[C@@H]1OC(=O)CNC(=O)C([C@@H](C)CC)NC(=O)[C@@H]2CCCN2C(=O)C([C@@H](C)CC)OC(=O)[C@H](Cc2ccccc2)N(C)C(=O)[C@H](C(C)C)NC(=O)C1(C)C (stereo partly specified)	none (no result: NR2E3 ag-1, GASC-1 inh, DAX1 inh-1)
Oc1c(Cl)c(Cl)c(Cl)c(Cl)c1Cl	NR2E3 ag-2 98.3 | NR2E3 ag conf 98.7 | GAL4-VP16 luc 91.8
COc1ccc(CC2NCC(O)C2OC(C)=O)cc1 (stereo unspecified)	NR2E3 ag-2 104.6 (no result: NR2E3 ag-1, GASC-1 inh) | NR2E3 ag conf 99.2 | GAL4-VP16 luc 98.6
CC(=O)OC1(C)CC(C)C(=O)C(C(O)CC2CC(=O)NC(=O)C2)C1 (stereo unspecified)	NR2E3 ag-2 104.7 (no result: NR2E3 ag-1, GASC-1 inh) | NR2E3 ag conf 98.8 | GAL4-VP16 luc 99.3
COc1cc2c(cc1OC)C1C(=O)c3ccc4c(c3OC1CO2)CC(C(C)C)O4 (stereo unspecified)	NR2E3 ag-2 102.3 (no result: NR2E3 ag-1, GASC-1 inh) | NR2E3 ag conf 96.2 | GAL4-VP16 luc 94.3
COC(=O)C12OCC34C(CC5C(C)=C(O)C(=O)CC5(C)C3C(O)C1O)OC(=O)C(OC(=O)/C=C(\C)C(C)C)C24 (stereo unspecified)	NR2E3 ag-2 103.0 (no result: NR2E3 ag-1, GASC-1 inh) | NR2E3 ag conf 99.7 | GAL4-VP16 luc 100.0
CC[C@@H](O)C[C@H]1CCC[C@@]2(C[C@@H]3OC(=O)/C=C/[C@@](C)(O)[C@@H](O)[C@H](C)[C@@H](O)[C@H](OC4CCC(N(C)C)C(C)O4)[C@@H](O)[C@](C)(O)CCCCC/C=C/[C@@H]4CC(C)(C)O[C@@]4(O)C[C@H](O2)[C@H]3C)O1 (stereo partly specified)	NR2E3 ag-2 89.3 (no result: NR2E3 ag-1, GASC-1 inh) | NR2E3 ag conf 96.9 | GAL4-VP16 luc 87.1
C=C1C(=O)O[C@@H]2C[C@@H](C)[C@@H]3C=CC(=O)[C@@]3(C)[C@@H](O)[C@H]12	NR2E3 ag-2 99.5 | NR2E3 ag conf 99.3 | GAL4-VP16 luc inactive
CCOP(=O)(CCP(=O)(OCC)OCC)OCC.C[CH2][Sn]([Cl])([Cl])[CH2]C	NR2E3 ag-2 91.5 (no result: NR2E3 ag-1, GASC-1 inh) | NR2E3 ag conf 99.6 | GAL4-VP16 luc inactive
Cc1cc(C)n(-c2ccc(NN=C(C#N)C#N)cc2)n1	none
CCCCNC(=O)CN1C(=O)CN=C(c2ccccc2)c2ccccc21	none
O=C(CN1C(=O)COc2ccccc21)N1CCC2(CC1)OCCO2	none
N#CC(C#N)=NNc1ccc(-n2ccc(C(F)(F)F)n2)cc1	NR2E3 ag-2 95.5 | NR2E3 ag conf inactive | GAL4-VP16 luc inactive
COc1cc2c(cc1OC)[C@@H]1C(=O)c3ccc4c(c3O[C@@H]1CO2)C[C@H](C(C)C)O4	NR2E3 ag-2 96.0 | NR2E3 ag conf 99.8 | GAL4-VP16 luc 92.7
CCC(C)C1NC(=O)C(NC(=O)C(CC(C)C)N(C)C(=O)C2CCCN2C(=O)C(C)O)C(C)OC(=O)C(Cc2ccc(OC)cc2)N(C)C(=O)C2CCCN2C(=O)C(CC(C)C)NC(=O)[C@H](C)C(=O)[C@H](C(C)C)OC(=O)CC1O (stereo partly specified)	NR2E3 ag-2 102.1 (no result: NR2E3 ag-1, GASC-1 inh) | NR2E3 ag conf 98.7 | GAL4-VP16 luc 99.6
CCC(C)NC(=O)CCC(=O)OC1O[C@H]2OC3(C)CC[C@H]4[C@H](C)CCC(C1C)C24OO3 (stereo partly specified)	NR2E3 ag-2 102.8 (no result: NR2E3 ag-1) | NR2E3 ag conf 97.2 | GAL4-VP16 luc 74.7
Cc1ccc(C(=O)NCCN2CCC3(CC2)C(=O)NCN3c2ccccc2)cc1	none (no result: NR2E3 ag-1, GASC-1 inh, DAX1 inh-1, NR2E3 ag-2)
CCOC(=O)[C@]12Cc3cc(C)ccc3[C@H]1N(C1CCCCC1)C(=O)c1cc(OC)ccc12	NR2E3 ag-2 94.9 (no result: NR2E3 ag-1, GASC-1 inh, DAX1 inh-1) | NR2E3 ag conf 98.8 | GAL4-VP16 luc inactive
CC1=C(N2CC2)C(=O)C(CO)=C(N2CC2)C1=O	none (no result: NR2E3 ag-1, GASC-1 inh) | NR2E3 ag conf 99.4 | GAL4-VP16 luc 96.4
CC(=O)OC1C(O)C(C)OC(OC2C(OC(=O)C3CCC4C(C3)OC3(CC(OC(=O)/C=C/c5ccccc5)C(C)CO3)C43CO3)OC(C)C(O)C2OC(C)=O)C1O (stereo unspecified)	NR2E3 ag-2 103.0 (no result: NR2E3 ag-1, GASC-1 inh) | NR2E3 ag conf 99.3 | GAL4-VP16 luc 99.4
CN(C)c1ccc(/C=C/c2cc[n+](C)c3ccccc23)cc1	none (no result: NR2E3 ag-1, GASC-1 inh) | NR2E3 ag conf 76.7 | GAL4-VP16 luc inactive
CC(C)C(NC(=O)OCc1ccccc1)P(=O)(Oc1ccccc1)Oc1ccccc1 (stereo unspecified)	none (no result: NR2E3 ag-1, GASC-1 inh, DAX1 inh-1, NR2E3 ag-2)
CCOC(=O)CNC(=O)N1Cc2cc(Br)ccc2-n2nncc2C1	none (no result: NR2E3 ag-1, GASC-1 inh, DAX1 inh-1, NR2E3 ag-2)
CCN(CC)c1ccc(C=C2C(=O)N(C)C(=S)N(C)C2=O)o1	none
COc1ccc(CN2CCNCC2)cc1	none (no result: NR2E3 ag-1)
C[C@@H]1C[C@@H]([C@H](O)CC2CC(=O)NC(=O)C2)C(=O)[C@@H](C)C1	NR2E3 ag-2 102.3 | NR2E3 ag conf 100.4 | GAL4-VP16 luc 94.8
CC(=NNC(=S)N1CC2CCC(CC2)C1)c1nccs1	NR2E3 ag-2 96.1 (no result: NR2E3 ag-1, GASC-1 inh) | NR2E3 ag conf 100.3 | GAL4-VP16 luc 84.8
N#CCC[C@H]1CC[C@]2(CCCN(Cc3ccccn3)C2)O1	none (no result: NR2E3 ag-1, GASC-1 inh, DAX1 inh-1, NR2E3 ag-2)
COc1ccc(CN2C(=O)NC(=O)/C(=C\c3ccco3)C2=O)cc1	none
CN(C)c1ccc(/C=C/C=C/c2sc3ccccc3[n+]2C)cc1	none
COC(=O)C1=C(c2ccc(F)cc2F)C[C@@H]2CC[C@H]1N2C(=O)N1CCC(O)CC1	none
O=C(CN1C(=O)[C@@H](Cc2ccccc2)N=C(c2ccccc2)c2ccccc21)NC1CCCCC1	none (no result: NR2E3 ag-1, GASC-1 inh, DAX1 inh-1, NR2E3 ag-2)
COC(=O)C1(N(C)c2ccccc2)CCN(Cc2ccccc2)CC1	none (no result: NR2E3 ag-1, GASC-1 inh, DAX1 inh-1, NR2E3 ag-2)
CCC(C)C(NC(=O)CCCNC(=O)CCC(=O)OC1O[C@H]2OC3(C)CC[C@H]4[C@H](C)CCC(C1C)C24OO3)C(=O)O (stereo partly specified)	NR2E3 ag-2 95.1 | NR2E3 ag conf 94.2 | GAL4-VP16 luc 70.8

Screening data deposited in PubChem by several laboratories.
